# Test results published in ChEMBL document CHEMBL1123551, “3-Pyrroline N-oxide bis(carbamate) tumor inhibitors as analogues of indicine N-oxide” (J Med Chem, 1987).
# Assays:
# [1] = system: P388; test: In vivo antileukemic activity against P388 lymphocytic leukemia at a dose of 15 mg/kg administered intraperitoneally expressed as log of the number of tumor cells (cell kill); type: ADME, organism-based; parameters: dose 15 mg/kg, route intraperitoneal; settings: mouse, ip
# Outline: (§1)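 P388 tumor inoculated ip. Drug solution in distilled water injected ip as five daily doses, starting 24 h after inoculation; some compounds were given as suspensions made fresh daily and used immediately.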
# [2] = system: P388; test: In vivo antileukemic activity against P388 lymphocytic leukemia at a dose of 3.75 mg/kg administered intraperitoneally expressed as log of the number of tumor cells (cell kill); type: ADME, organism-based; parameters: dose 3.75 mg/kg, route intraperitoneal; settings: mouse, ip; outline: as §1
# [3] = system: P388; test: In vivo antileukemic activity against P388 lymphocytic leukemia at a dose of 30 mg/kg administered intraperitoneally expressed as log of the number of tumor cells (cell kill); type: ADME, organism-based; parameters: dose 30 mg/kg, route intraperitoneal; settings: mouse, ip; outline: as §1
# [4] = system: P388; test: In vivo antileukemic activity against P388 lymphocytic leukemia at a dose of 7.5 mg/kg administered intraperitoneally expressed as log of the number of tumor cells (cell kill); type: ADME, organism-based; parameters: dose 7.5 mg/kg, route intraperitoneal; settings: mouse, ip; outline: as §1
# [5] = system: P388; test: In vivo antileukemic activity against P388 lymphocytic leukemia at a dose of 3.75 mg/kg administered intraperitoneally expressed as weight change of treated to control animals; type: functional, Mus musculus; settings: route intraperitoneal
# Outline: (§2)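 P388 leukemia inoculated ip. Test drug in distilled water given ip once daily for 5 days, beginning 24 h post-inoculation; some compounds were dosed as suspensions prepared fresh daily and used immediately. Read-out is body weight change of treated animals relative to untreated controls.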
# [6] = system: P388; test: In vivo antileukemic activity against P388 lymphocytic leukemia at a dose of 30 mg/kg administered intraperitoneally expressed as weight change of treated to control animals; type: functional, Mus musculus; settings: route intraperitoneal; outline: as §2
# [7] = system: P388; test: In vivo antileukemic activity against P388 lymphocytic leukemia at a dose of 7.5 mg/kg administered intraperitoneally expressed as weight change of treated to control animals; type: functional, Mus musculus; settings: route intraperitoneal; outline: as §2
# [8] = system: P388; test: In vivo antileukemic activity against P388 lymphocytic leukemia at a dose of 15 mg/kg administered intraperitoneally expressed as ratio of survival of treated compared to untreated control animals; type: functional, Mus musculus; settings: route intraperitoneal
# Outline: (§3)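 Drug given ip as a solution in distilled water. Five daily doses, starting 24 h after ip tumor inoculation. % T/C is the survival of treated animals divided by that of untreated controls, expressed as a percent. Log cell kill (KE) is the log of tumor cell number at the end of treatment relative to the start. Weight change of treated animals is recorded relative to controls.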
# [9] = system: P388; test: In vivo antileukemic activity against P388 lymphocytic leukemia at a dose of 3.75 mg/kg administered intraperitoneally expressed as ratio of survival of treated compared to untreated control animals; type: functional, Mus musculus; settings: route intraperitoneal; outline: as §3
# [10] = system: P388; test: In vivo antileukemic activity against P388 lymphocytic leukemia at a dose of 30 mg/kg administered intraperitoneally expressed as ratio of survival of treated compared to untreated control animals; type: functional, Mus musculus; settings: route intraperitoneal; outline: as §3
# [11] = system: P388; test: In vivo antileukemic activity against P388 lymphocytic leukemia at a dose of 7.5 mg/kg administered intraperitoneally expressed as ratio of survival of treated compared to untreated control animals; type: functional, Mus musculus; settings: route intraperitoneal; outline: as §3
# [12] = system: P388; test: In vivo antileukemic activity against P388 lymphocytic leukemia at a dose of 15 mg/kg administered intraperitoneally expressed as weight change of treated to control animals; type: functional, Mus musculus; settings: route intraperitoneal; outline: as §2
# [13] = system: P388; test: In vivo antileukemic activity against P388 lymphocytic leukemia at a dose of 100 mg/kg administered intraperitoneally expressed as log of the number of tumor cells (cell kill); type: ADME, organism-based; parameters: dose 100 mg/kg, route intraperitoneal; settings: mouse, ip; outline: as §1
# [14] = system: P388; test: In vivo antileukemic activity against P388 lymphocytic leukemia at a dose of 12.5 mg/kg administered intraperitoneally expressed as log of the number of tumor cells (cell kill); type: ADME, organism-based; parameters: dose 12.5 mg/kg, route intraperitoneal; settings: mouse, ip; outline: as §1
# [15] = system: P388; test: In vivo antileukemic activity against P388 lymphocytic leukemia at a dose of 200 mg/kg administered intraperitoneally expressed as log of the number of tumor cells (cell kill); type: ADME, organism-based; parameters: dose 200 mg/kg, route intraperitoneal; settings: mouse, ip; outline: as §1
# [16] = system: P388; test: In vivo antileukemic activity against P388 lymphocytic leukemia at a dose of 25 mg/kg administered intraperitoneally expressed as log of the number of tumor cells (cell kill); type: ADME, organism-based; parameters: dose 25 mg/kg, route intraperitoneal; settings: mouse, ip; outline: as §1
# [17] = system: P388; test: In vivo antileukemic activity against P388 lymphocytic leukemia at a dose of 400 mg/kg administered intraperitoneally expressed as log of the number of tumor cells (cell kill); type: ADME, organism-based; parameters: dose 400 mg/kg, route intraperitoneal; settings: mouse, ip; outline: as §1
# [18] = system: P388; test: In vivo antileukemic activity against P388 lymphocytic leukemia at a dose of 50 mg/kg administered intraperitoneally expressed as log of the number of tumor cells (cell kill); type: ADME, organism-based; parameters: dose 50 mg/kg, route intraperitoneal; settings: mouse, ip; outline: as §1
# [19] = system: P388; test: In vivo antileukemic activity against P388 lymphocytic leukemia at a dose of 100 mg/kg administered intraperitoneally expressed as ratio of survival of treated compared to untreated control animals; type: functional, Mus musculus; settings: route intraperitoneal; outline: as §3
# [20] = system: P388; test: In vivo antileukemic activity against P388 lymphocytic leukemia at a dose of 400 mg/kg administered intraperitoneally expressed as weight change of treated to control animals; type: functional, Mus musculus; settings: route intraperitoneal; outline: as §2
# [21] = system: P388; test: In vivo antileukemic activity against P388 lymphocytic leukemia at a dose of 50 mg/kg administered intraperitoneally expressed as weight change of treated to control animals; type: functional, Mus musculus; settings: route intraperitoneal; outline: as §2
# [22] = system: P388; test: In vivo antileukemic activity against P388 lymphocytic leukemia at a dose of 12.5 mg/kg administered intraperitoneally expressed as ratio of survival of treated compared to untreated control animals; type: functional, Mus musculus; settings: route intraperitoneal; outline: as §3
# [23] = system: P388; test: In vivo antileukemic activity against P388 lymphocytic leukemia at a dose of 200 mg/kg administered intraperitoneally expressed as ratio of survival of treated compared to untreated control animals; type: functional, Mus musculus; settings: route intraperitoneal; outline: as §3
# [24] = system: P388; test: In vivo antileukemic activity against P388 lymphocytic leukemia at a dose of 25 mg/kg administered intraperitoneally expressed as ratio of survival of treated compared to untreated control animals; type: functional, Mus musculus; settings: route intraperitoneal; outline: as §3
# [25] = system: P388; test: In vivo antileukemic activity against P388 lymphocytic leukemia at a dose of 200 mg/kg administered intraperitoneally expressed as weight change of treated to control animals; type: functional, Mus musculus; settings: route intraperitoneal; outline: as §2
# [26] = system: P388; test: In vivo antileukemic activity against P388 lymphocytic leukemia at a dose of 25 mg/kg administered intraperitoneally expressed as weight change of treated to control animals; type: functional, Mus musculus; settings: route intraperitoneal; outline: as §2
# [27] = system: P388; test: In vivo antileukemic activity against P388 lymphocytic leukemia at a dose of 400 mg/kg administered intraperitoneally expressed as ratio of survival of treated compared to untreated control animals; type: functional, Mus musculus; settings: route intraperitoneal; outline: as §3
# [28] = system: P388; test: In vivo antileukemic activity against P388 lymphocytic leukemia at a dose of 50 mg/kg administered intraperitoneally expressed as ratio of survival of treated compared to untreated control animals; type: functional, Mus musculus; settings: route intraperitoneal; outline: as §3
# [29] = system: P388; test: In vivo antileukemic activity against P388 lymphocytic leukemia at a dose of 100 mg/kg administered intraperitoneally expressed as weight change of treated to control animals; type: functional, Mus musculus; settings: route intraperitoneal; outline: as §2
# [30] = system: P388; test: In vivo antileukemic activity against P388 lymphocytic leukemia at a dose of 12.5 mg/kg administered intraperitoneally expressed as weight change of treated to control animals; type: functional, Mus musculus; settings: route intraperitoneal; outline: as §2
# [31] = system: P388; test: In vivo antileukemic activity against P388 lymphocytic leukemia at a dose of 240 mg/kg administered intraperitoneally expressed as log of the number of tumor cells (cell kill); type: ADME, organism-based; parameters: dose 240 mg/kg, route intraperitoneal; settings: mouse, ip; outline: as §1
# [32] = system: P388; test: In vivo antileukemic activity against P388 lymphocytic leukemia at a dose of 240 mg/kg administered intraperitoneally expressed as ratio of survival of treated compared to untreated control animals; type: functional, Mus musculus; settings: route intraperitoneal; outline: as §3
# [33] = system: P388; test: In vivo antileukemic activity against P388 lymphocytic leukemia at a dose of 240 mg/kg administered intraperitoneally expressed as weight change of treated to control animals; type: functional, Mus musculus; settings: route intraperitoneal; outline: as §2
smiles,measurement,setting,value
CC(C)NC(=O)OCc1cn(C)c(-c2ccccc2)c1COC(=O)NC(C)C,KE,[1],2.63
same,KE,[2],-0.7
same,KE,[3],1.99
same,KE,[4],0.32
same,Weight change,[5],-0.5 g
same,Weight change,[6],-3.4 g
same,Weight change,[7],-1.9 g
same,T/C,[8],181%
same,T/C,[9],129%
same,T/C,[10],171%
same,T/C,[11],145%
same,Weight change,[12],-3.2 g
CNC(=O)OCC1=CC[N+](C)([O-])C1COC(=O)NC (centres undefined),KE,[13],1.7
same,KE,[14],0.39
same,KE,[15],1
same,KE,[16],-1.23
same,KE,[17],0.34
same,KE,[18],0.62
same,T/C,[19],159%
same,Weight change,[20],-5.7 g
same,Weight change,[21],-1.5 g
same,T/C,[22],142%
same,T/C,[23],150%
same,T/C,[24],122%
same,Weight change,[25],-2.4 g
same,Weight change,[26],-1.2 g
same,T/C,[27],143%
same,T/C,[28],145%
same,Weight change,[29],-2.1 g
same,Weight change,[30],-3.8 g
C[N+]1([O-])CC=CC1,KE,[31],-0.12
same,T/C,[32],108%
same,Weight change,[33],-0.2 g
CC(C)NC(=O)OCC1=C(COC(=O)NC(C)C)C(C)(C)[N+](C)([O-])C1c1ccccc1 (centres undefined),KE,[13],-1.53
same,KE,[14],-1.54
same,KE,[16],-1.64
same,KE,[18],-1.53
same,T/C,[19],107%
same,Weight change,[21],0.9 g
same,T/C,[22],108%
same,T/C,[24],100%
same,Weight change,[26],0.1 g
same,T/C,[28],107%
same,Weight change,[29],0.7 g
same,Weight change,[30],2.1 g
CC(C)NC(=O)OCC1=C(COC(=O)NC(C)C)C(c2ccccc2)[N+](C)([O-])C1 (centres undefined),KE,[13],-0.11
same,KE,[14],-1.21
same,KE,[16],-1.5
same,KE,[18],-1.16
same,T/C,[19],134%
same,Weight change,[21],-0.6 g
same,T/C,[22],115%
same,T/C,[24],109%
same,Weight change,[26],-0.1 g
same,T/C,[28],116%
same,Weight change,[29],-1.5 g
same,Weight change,[30],1.6 g
CC(C)NC(=O)OCC1=C(COC(=O)NC(C)C)C(c2ccccc2)N(C)C1 (centres undefined),KE,[13],5.18
same,KE,[14],0.84
same,KE,[16],0
same,KE,[18],0.53
same,T/C,[19],225%
same,Weight change,[21],-2 g
same,T/C,[22],121%
same,T/C,[24],136%
same,Weight change,[26],-0.9 g
same,T/C,[28],145%
same,Weight change,[29],-2.2 g
same,Weight change,[30],0 g
